ChEMBL document CHEMBL2346555, “Efficacious cyclic N-acyl O-amino phenol duocarmycin prodrugs” (J Med Chem, 2013)
Active and inactive are the calls of the source. No cut-off for these calls is given here.

Legend:
Neurospora discreta [1] = experiment: Induction of Neurospora discreta w794 [5-32P]-DNA alkylation assessed as thermal-induced strand cleavage at 1 x 10^-3M incubated for 48 hrs at 23 degC followed by thermolysis at 100 degC for 30 mins measured after 12 to 48 hrs by PAGE/autoradiographic analysis in presence of L-glutathione
L1210 [2] = experiment: Cytotoxicity against mouse L1210 cells assessed as growth inhibition after 72 hrs by phosphatase assay; format: functional, cell-based
Procedure, shortened: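 L1210 mouse leukemia cells were seeded at 30,000 cells/mL in DMEM with 10% FBS and grown 24 h at 37 °C, 5% CO2. DMSO dilutions were then added at six concentrations between 0–100 or 0–1000 nM, in duplicate, for 72 h. Read-out: phosphatase substrate in 0.1 M NaOAc pH 5.5 with 0.1% Triton X-100, 5 min at 37 °C, stopped with NaOH, A405. IC50 is the average of ≥4 determinations.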

Neurospora discreta [3] = experiment: Induction of Neurospora discreta w794 [5-32P]-DNA alkylation thermal-induced strand cleavage at 1 x 10^-2 M incubated for 48 hrs at 23 degC followed by thermolysis at 100 degC measured after 30 mins by PAGE/autoradiographic analysis
[4] = Half life of the compound in phosphate buffer at pH 7
[5] = Half life in human plasma
[6] = Fraction unbound in human plasma; format: ADME, cell-free
[7] = Stability of the compound in H2, Pd/C, MeOH, at 23 degC after 1 hr; format: physicochemical
[8] = Stability of the compound in Mo(CO)6, MeCN/H2O after 3 hrs; format: physicochemical
[9] = Half life in mouse plasma
[10] = Half life of the compound in HCl/EtOAc at 23 degC; format: physicochemical
[11] = Hypoxic cytotoxicity ratio of IC50 for human PC3MM2 cell under aerobic condition to IC50 for human PC3MM2 cells under hypoxic condition; format: functional
[12] = Cytotoxicity against human PC3MM2 cells assessed as growth inhibition under hypoxic condition after 72 hrs by SRB assay; format: functional, cell-based; conditions: PC3MM2, 72 h
Procedure, shortened: (§1)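 Before the assay, A549 and PC3/MM2 cells were adapted for one week under hypoxia (37 °C, 5% CO2, 0.5% O2), subcultured twice; viability was checked by trypan blue. Cells were plated, held 24 h aerobic (37 °C, 5% CO2) or hypoxic, then exposed 72 h to 10 concentrations. SRB read-out per NCI DTP. Growth = [(Ti − Tz)/(C − Tz)] × 100%. IC50 by sigmoidal nonlinear regression, n = 3 independent experiments.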

[13] = Cytotoxicity against human PC3MM2 cells assessed as growth inhibition under aerobic condition after 72 hrs by SRB assay; format: functional, cell-based; conditions: PC3MM2, 72 h; procedure, shortened: as §1
A549 [14] = experiment: Cytotoxicity against human A549 cells assessed as growth inhibition under hypoxic condition after 72 hrs by SRB assay; format: functional, cell-based; conditions: A549, 72 h; procedure, shortened: as §1
A549 [15] = experiment: Hypoxic cytotoxicity ratio of IC50 for human A549 cell under aerobic condition to IC50 for human A549 cells under hypoxic condition; format: functional
A549 [16] = experiment: Cytotoxicity against human A549 cells assessed as growth inhibition under aerobic condition after 72 hrs by SRB assay; format: functional, cell-based; conditions: A549, 72 h; procedure, shortened: as §1
Mus musculus [17] = experiment: Toxicity in B6D2F1 mouse allografted with mouse L1210 cells assessed as mortality at 60 ug/kg, ip tid administered on day 1 to 9 measured after 366 days; format: organism-based; conditions: in vivo, 0.06 mg/kg, 8784 h
Procedure, shortened: (§2)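 Syngeneic L1210 cells (1 × 10^6) were given i.p. to B6D2F1 mice on day 0; 10 per group. Compound in 100% DMSO was injected i.p. on days 1, 5 and 9. Animals were monitored daily and weighed twice weekly, with the study extended to 366 days. Deaths from drug toxicity were recorded.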

L1210 [18] = experiment: Antitumor activity against mouse L1210 cells allografted in B6D2F1 mouse assessed as mean survival period at 200 ug/kg, ip tid administered on day 1 to 9 measured after 366 days relative to vehicle-treated control; format: functional
Procedure, shortened: (§3)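 L1210 cells (1 × 10^6) injected i.p. into B6D2F1 mice on day 0; 10 mice per group, randomized to vehicle or treatment. Dosing in 100% DMSO i.p. on days 1, 5 and 9 at 60–2500 μg/kg/inj. Animals were monitored daily and weighed twice weekly, with follow-up extended to 366 days. T/C = total survival days of the treated group ÷ total survival days of the control group × 100.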

L1210 [19] = experiment: Antitumor activity against mouse L1210 cells allografted in B6D2F1 mouse assessed as mean survival period at 2500 ug/kg, ip tid administered on day 1 to 9 measured after 366 days relative to vehicle-treated control; format: functional; procedure, shortened: as §3
L1210 [20] = experiment: Antitumor activity against mouse L1210 cells allografted in B6D2F1 mouse assessed as mean survival period at 1000 ug/kg, ip tid administered on day 1 to 9 measured after 366 days relative to vehicle-treated control; format: functional; procedure, shortened: as §3
L1210 [21] = experiment: Antitumor activity against mouse L1210 cells allografted in B6D2F1 mouse assessed as mean survival period at 500 ug/kg, ip tid administered on day 1 to 9 measured after 366 days relative to vehicle-treated control; format: functional; procedure, shortened: as §3
L1210 [22] = experiment: Antitumor activity against mouse L1210 cells allografted in B6D2F1 mouse assessed as mean survival period at 60 ug/kg, ip tid administered on day 1 to 9 measured after 366 days relative to vehicle-treated control; format: functional; procedure, shortened: as §3
Neurospora discreta [23] = experiment: Induction of Neurospora discreta w794 [5-32P]-DNA alkylation assessed as thermal-induced strand cleavage at 1 x 10^-5 M to 1 X 10^-4 M incubated for 48 hrs at 23 degC followed by thermolysis at 100 degC measured after 30 mins by PAGE/autoradiographic analysis
Mus musculus [24] = experiment: Toxicity in B6D2F1 mouse allografted with mouse L1210 cells assessed as mortality at 100 to 250 ug/kg, ip tid administered on day 1 to 9 measured after 366 days; format: organism-based; conditions: in vivo, 8784 h; procedure, shortened: as §2
L1210 [25] = experiment: Antitumor activity against mouse L1210 cells allografted in B6D2F1 mouse assessed as mean survival period at 250 ug/kg, ip tid administered on day 1 to 9 measured after 366 days relative to vehicle-treated control; format: functional; procedure, shortened: as §3
L1210 [26] = experiment: Antitumor activity against mouse L1210 cells allografted in B6D2F1 mouse assessed as mean survival period at 100 ug/kg, ip tid administered on day 1 to 9 measured after 366 days relative to vehicle-treated control; format: functional; procedure, shortened: as §3
Neurospora discreta [27] = experiment: Induction of Neurospora discreta w794 [5-32P]-DNA alkylation assessed as thermal-induced strand cleavage at 1 x 10^-3 M incubated for 2 hrs at 23 degC followed by thermolysis at 100 degC for 30 mins measured after 12 to 48 hrs by PAGE/autoradiographic analysis in presence of L-glutathione; conditions: in the assay text read “1 x 10^-5 M” for “1 x 10^-3 M”
Procedure, shortened: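 Agent first held with 1 M L-glutathione at 37 °C for 12 or 48 h to cause reductive activation. It was then incubated with 5′-32P-labelled w794 DNA at 23 °C for 2 h, and unbound agent was removed by EtOH precipitation. Thermolysis followed at 100 °C for 30 min, then 8% denaturing PAGE and autoradiography against Sanger sequencing lanes.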

Neurospora discreta [28] = experiment: Induction of Neurospora discreta w794 [5-32P]-DNA alkylation assessed as thermal-induced strand cleavage at 1 x 10^-3 M incubated for 2 hrs at 23 degC followed by thermolysis at 100 degC for 30 mins measured after 12 to 24 hrs by PAGE/autoradiographic analysis in absence of L-glutathione
Procedure, shortened: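 Agent incubated with 5′-32P-labelled w794 DNA at 23 °C for 2 h; unbound agent removed by EtOH precipitation. Thermolysis at 100 °C for 30 min induced strand cleavage at alkylation sites. Read-out by 8% denaturing PAGE and autoradiography, alongside Sanger G, C, A and T sequencing lanes and untreated control DNA. No glutathione present.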

Neurospora discreta [29] = experiment: Induction of Neurospora discreta w794 [5-32P]-DNA alkylation assessed as thermal-induced strand cleavage at 1 x 10^-5 M incubated for 2 hrs at 23 degC followed by thermolysis at 100 degC for 30 mins measured after 12 to 24 hrs by PAGE/autoradiographic analysis in presence of L-glutathione
Neurospora discreta [30] = experiment: Induction of Neurospora discreta w794 [5-32P]-DNA alkylation assessed as thermal-induced strand cleavage at 1 x 10^-5 M incubated for 2 hrs at 23 degC followed by thermolysis at 100 degC measured after 30 mins by PAGE/autoradiographic analysis in absence of L-glutathione
Procedure, shortened: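 Labeled DNA was incubated with agent for 2 h at 23 °C. Unbound agent was removed by EtOH precipitation, then thermolysis for 30 min at 100 °C, 8% denaturing PAGE and autoradiography, with Sanger G, C, A, T lanes as markers. In the glutathione arm, agent at 1 × 10−5 M was first held at 37 °C with 1 M L-glutathione for 12 or 48 h.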

[31] = Fraction unbound in mouse plasma; format: ADME, cell-free

CNC(=O)c1cccc2c3c(cc(O)c12)N(C(=O)c1cc2cc(NC(=O)c4cc5ccccc5[nH]4)ccc2[nH]1)CC3CCl (racemic)
Activity (Neurospora discreta [1]): Active
IC50 (L1210 [2]; Mus musculus, L1210, 72 h): 0.073 nM

CN1Oc2cc3c(c4cccc(c24)C1=O)[C@H](CCl)CN3C(=O)c1cc2cc(NC(=O)c3cc4ccccc4[nH]3)ccc2[nH]1
Activity (Neurospora discreta [3]): inactive
half-life [4]: > 672 h
half-life [5]: > 168 h
fraction unbound [6]: < 0.05
Stability [7]: Unstable
Stability [8]: Unstable
half-life [9]: > 48 h
half-life [10]: > 72 h
Ratio IC50 [11]: 10
IC50 [12]: 35 nM
IC50 [13]: 350 nM
IC50 (A549 [14]): 5 nM
Ratio IC50 (A549 [15]): 5
IC50 (A549 [16]): 25 nM
Activity (Mus musculus [17]): Toxic
T/C (L1210 [18]): >386
T/C (L1210 [19]): >1500
T/C (L1210 [20]): >1130
T/C (L1210 [21]): >1142
T/C (L1210 [22]): 159
IC50 (L1210 [2]; Mus musculus, L1210, 72 h): 0.99 nM

O=C(Nc1ccc2[nH]c(C(=O)N3C[C@@H](CCl)c4c3cc(O)c3ccccc43)cc2c1)c1cc2ccccc2[nH]1 [SECO-CBI-INDOLE]
Activity (Neurospora discreta [23]): Active
Activity (Mus musculus [24]): Toxic
T/C (L1210 [21]): 17
T/C (L1210 [25]): 21
T/C (L1210 [26]): 36
T/C (L1210 [22]): >284

COC(=O)c1cc2c([nH]1)C(=O)C=C1N(C(=O)c3cc4cc(OC)c(OC)c(OC)c4[nH]3)CC3CC123 (stereo not given) [DUOCARMYCIN SA]
IC50 (L1210 [2]; Mus musculus, L1210, 72 h): 0.1 nM

CN1Oc2cc3c(c4cccc(c24)C1=O)[C@@H](CCl)CN3C(=O)c1cc2cc(NC(=O)c3cc4ccccc4[nH]3)ccc2[nH]1
IC50 (L1210 [2]; Mus musculus, L1210, 72 h): 740 nM

COc1c(O)c2c(c3cc(C(=O)N4CCc5c4c(O)c(OC)c4[nH]c(C(=O)N6CC7CC78C6=CC(=O)c6[nH]cc(C)c68)cc54)[nH]c13)CCN2C(N)=O (stereo not given) [CC-1065]
IC50 (L1210 [2]; Mus musculus, L1210, 72 h): 0.02 nM

O=C(Nc1ccc2[nH]c(C(=O)N3CC(CCl)c4c3cc(O)c3ccccc43)cc2c1)c1cc2ccccc2[nH]1 (stereo not given)
IC50 (L1210 [2]; Mus musculus, L1210, 72 h): 0.9 nM

CN1Oc2cc3c(c4cccc(c24)C1=O)[C@@H](CCl)CN3C(=O)OC(C)(C)C
IC50 (L1210 [2]; Mus musculus, L1210, 72 h): > 1000 nM

CC(C)(C)OC(=O)N1C[C@H](CCl)c2c1cc1c3c(cccc23)C(=O)NO1
IC50 (L1210 [2]; Mus musculus, L1210, 72 h): > 1000 nM

CC(C)(C)OC(=O)NOc1cc2c(c3ccccc13)[C@H](CCl)CN2C(=O)c1cc2cc(NC(=O)c3cc4ccccc4[nH]3)ccc2[nH]1
Activity (Neurospora discreta [27]): Active
Activity (Neurospora discreta [28]): inactive

O=C(Nc1ccc2[nH]c(C(=O)N3C[C@H](CCl)c4c3cc3c5c(cccc45)C(=O)NO3)cc2c1)c1cc2ccccc2[nH]1
IC50 (L1210 [2]; Mus musculus, L1210, 72 h): 65 nM

O=C1Nc2cccc3c4c(cc(c23)O1)N(C(=O)c1cc2cc(NC(=O)c3cc5ccccc5[nH]3)ccc2[nH]1)C[C@H]4CCl
Ratio IC50 [11]: 1.9
IC50 [12]: 170 nM
IC50 [13]: 320 nM
IC50 (A549 [14]): 90 nM
Ratio IC50 (A549 [15]): 1
IC50 (A549 [16]): 90 nM

CC(C)(C)OC(=O)N1C[C@H]2C[C@@]23C1=CC(=O)c1ccccc13
IC50 (L1210 [2]; l1210): 900 nM

O=C(Nc1ccc2[nH]c(C(=O)N3C[C@@H](CCl)c4c3cc3c5c(cccc45)C(=O)NO3)cc2c1)c1cc2ccccc2[nH]1
Activity (Neurospora discreta [29]): Active
Activity (Neurospora discreta [30]): inactive
fraction unbound [31]: < 0.05
half-life [9]: > 48 h
IC50 (L1210 [2]; Mus musculus, L1210, 72 h): 0.3 nM
